# Screens (PubChem BioAssay)
# Shown are actives, neighbours in structure and some others; about 2.1% of the full set was active somewhere.
# Runt-CBFb FRET: inhibitors of human RUNX1 Runt domain binding to CBFb; Q01196+Q13951; hit rate 0.46% among 220,000; inhibition, % at 20 µM; Cerulean-Runt/Venus-CBFb FRET ratio 530/480, 1 h;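 active = inhibition over about 50% at 20 µM in the single-dose screen, limit read from the data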;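 also: 0% = DMSO wells and 100% = excess unlabeled CBFb competitor control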
#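 Measured by: fluorescence energy transfer, 422 nm excitation, 530/480 nm emission; test system: Cerulean-tagged RUNX1 Runt domain (FRET donor) fusion protein; buffer or medium: Tris pH 7.5 buffer with BSA; compound: one dose, 20 µM compound, 1% DMSO; times: two 1 h room-temperature incubations shielded from light; benchmarks: unlabeled CBFb 5 µM, positive control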
# RanGTP-Imp inh: inhibitors of RanGTP-importin-beta interaction, primary screen, biochemical, FRET, CFP-Ran, YFP-importin-beta, homogeneous; inhibition, % (no concentration beside the values); cell-free CFP-Ran/YFP-importin-beta FRET ratio; hit rate 1.1% among 300,000;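 active = more than half of the replicate wells show a fall in the fluorescence ratio signal beyond about 16%, limit read from the data, passing the limit was not always enough; inconclusive = exactly half of the replicate wells pass the set limit; inactive = fewer than half of replicates pass the limit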;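 also: 0% = DMSO wells and 100% = Ran loaded with GDP instead of GTP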
# TbHK1 inh: T. brucei hexokinase 1 inhibition; hit rate 0.11% among 220,000; inhibition, % at 10 µM; recombinant TbHK1, G6PDH-coupled NADH A340; AID 1430;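 active = inhibition of 50% or more in the single-dose primary screen; inactive = inhibition below 50%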
# p97 inhibitor: inhibitors of human p97 ATPase. P55072. recombinant p97 ATPase, Kinase-Glo ATP luminescence, 3 h. inhibition, % at 8 µM. hit rate 0.42% among 220,000. AID 1481; in the data active = inhibition above about 15%;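 also: 0% = DMSO vehicle and 100% = wells lacking enzyme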
# Runt-SMMHC FRET: Runt domain-CBFb-SMMHC interaction inhibition; AID 1434; hit rate 0.74% among 220,000; Cerulean-Runt/Venus-CBFb-SMMHC FRET ratio 530/480, 1 h; inhibition, % at 20 µM;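 active = mean inhibition across duplicate retests at 20 µM reaching about 50%, limit read from the data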;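 also: 0% = DMSO wells and 100% = wells with excess untagged CBFb-SMMHC; inhibitors lower the FRET ratio by blocking Runt binding to CBFb-SMMHC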
# Hck-Nef inh: human Hck-Nef kinase inhibition. P08631. Recombinant Hck-YEEI plus Nef, Z-Lyte FRET kinase assay. inhibition, % at 20 µM. hit rate 0.68% among 220,000. AID 463187;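 active = Hck-Nef kinase inhibition above about 50%, limit read from the data; inactive = inhibition below that limit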;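 also: 0% = DMSO with Hck plus Nef and 100% = Hck alone without Nef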
# Target sequence (P08631 whole entry, looked up): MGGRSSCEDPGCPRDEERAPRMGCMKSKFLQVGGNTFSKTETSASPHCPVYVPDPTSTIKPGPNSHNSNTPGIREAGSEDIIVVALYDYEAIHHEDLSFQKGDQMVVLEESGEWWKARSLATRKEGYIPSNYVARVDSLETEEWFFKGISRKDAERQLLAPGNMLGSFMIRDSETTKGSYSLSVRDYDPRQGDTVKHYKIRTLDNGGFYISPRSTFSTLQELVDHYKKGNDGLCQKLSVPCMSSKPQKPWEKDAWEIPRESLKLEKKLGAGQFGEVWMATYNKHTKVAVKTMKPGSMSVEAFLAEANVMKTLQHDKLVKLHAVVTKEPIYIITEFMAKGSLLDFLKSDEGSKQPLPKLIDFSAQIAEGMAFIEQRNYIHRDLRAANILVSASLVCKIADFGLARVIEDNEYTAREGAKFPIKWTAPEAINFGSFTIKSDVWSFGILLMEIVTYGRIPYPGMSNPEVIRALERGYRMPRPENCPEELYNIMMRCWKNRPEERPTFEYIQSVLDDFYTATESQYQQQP
# * = called active by the depositor; ? = inconclusive; nt = not tested or not shown.
SMILES,Runt-CBFb FRET,RanGTP-Imp inh,TbHK1 inh,p97 inhibitor,Runt-SMMHC FRET,Hck-Nef inh
N#Cc1c(NCCO)nc(NCc2ccccc2)c2c1CCN(Cc1ccccc1)C2,32.0,136.9*,-11.2,1.0,79.3*,15.8
COc1cc(OC)c(C(=O)OCC(=O)NCCC2=CCCCC2)cc1OC,nt,11.6,nt,nt,nt,nt
COc1ccccc1N1CCN(C(=O)c2ccc3nc[nH]c3c2)CC1,1.7,-0.5,-4.1,0.4,-4.3,0.5
Cc1cccc(NC(=O)CN2C(=O)S/C(=C\c3ccc(-c4cccc(C(=O)O)c4C)o3)C2=O)c1,30.6,41.4*,11.3,5.5,54.4,-9.3
COC(=O)c1cc2c(-c3ccccc3)c(C)c3ccccn3c-2c1C(=O)OC,9.2,27.1*,-32.5,5.4,8.9,6.1
COC(=O)c1noc(C)c1-c1ccnn1C(=O)c1ccc(C)cc1,-0.7,11.7*,-11.1,8.6,-6.4,-152.2
CC1CCc2sc3ncn4nc(C(=O)NCc5ccco5)nc4c3c2C1 (configuration not stated),-2.3,119.9*,-1.5,6.8,-4.0,-4.3
CC(=O)c1cc2c(cc1N/C(=N/S(=O)(=O)c1ccc(C)cc1)c1ccc(Cl)cc1)OCO2,-0.8,6.0,24.8,-5.2,-1.6,-2.2
CCOC(=O)Cc1c(C)c2ccc(N(CC)CC)cc2oc1=O,9.9,130.5*,-22.8,-0.1,46.5,106.6*
Cc1ccc(C(=O)NNc2nc3ccccc3nc2C(F)(F)F)cc1,3.5,3.4,-5.2,-0.8,-2.8,0.3
CCOC(=O)N1CCC(NCc2c(C(=O)N(C)Cc3ccccc3)nc3ccccn23)CC1,3.8,3.5,-14.9,1.6,-5.4,0.3
CCCCCC#CCC#CCC#CCC#CCCCC(=O)O,13.7,0.2,25.1,-0.6,7.8,75.5*
COc1ccc(CCN(C)C2CCCN(C(=O)Cn3cnnn3)C2)cc1OC (configuration not stated),nt,2.0,nt,nt,nt,nt
CCC(=O)Nc1cccc(-c2cnc3ccccc3n2)c1,-0.4,3.4,-21.3,-4.6,0.8,-16.1
O=C(Nc1cccnc1Cl)c1cc(-c2cccc(O)c2)on1,nt,0.2,nt,nt,nt,nt
COc1ccc(Cc2nnc(SCC(=O)Nc3ccc(N4CCOCC4)cc3)n2C)cc1,nt,6.4,nt,nt,nt,nt
O=C(CSc1nc2ccccc2c2nc3ccccc3n12)NCc1ccco1,-0.8,6.0,-8.7,4.0,-2.5,81.6*
Cc1ccc(-c2cc(-c3ccco3)c(C#N)c(=O)[nH]2)cc1,-225.5,-45.5,-7.8,14.1,-98.3,41.8
CC(=O)c1sc2nc(-c3ccc(C)cc3)c3c(c2c1N)CCCC3,3.0,66.4*,-12.0,-1.7,10.3,4.5
O=C(CC1S/C(=N/N=C/c2ccco2)NC1=O)Nc1ccccc1 (configuration not stated),1.9,138.8*,-7.2,2.5,17.1,-1.3
COC(=O)c1c(Cl)c2n3ccccc3c(C)c(-c3ccccc3)c-2c1C(=O)OC,0.8,19.1*,-12.0,-2.2,-7.2,1.8
O=C(CCC(=O)N(CC(=O)NC1CCCCC1)Cc1cccs1)Nc1nccs1,-0.7,10.2,6.7,-1.3,-3.3,27.3
CCOC(=S)SCc1cn2ccc(C)cc2n1,4.0,20.6*,-3.6,1.1,-7.3,6.9
COc1ccc2cc(C(=O)NC3CCCCC3)c(=O)oc2c1,3.5,-1.1,-12.2,-4.4,-0.3,0.3
COc1ccc(C(=O)NNC2=CC(=O)CC(C)(C)C2)cc1,3.2,33.2*,15.8,-6.2,1.6,-0.9
SMILES,Runt-CBFb FRET,RanGTP-Imp inh,TbHK1 inh,p97 inhibitor,Runt-SMMHC FRET,Hck-Nef inh
CN(c1ccc(C(=O)N/N=C/c2cccc([N+](=O)[O-])c2)cc1)S(=O)(=O)c1ccccc1,nt,27.7*,nt,nt,nt,nt
CCOC(=O)C(NC(=O)CC)(Nc1sc2c(c1C(=O)OC)CCN(C)C2)C(F)(F)F (configuration not stated),8.3,37.8*,-12.8,-5.7,31.8,0.1
CCC(=O)NC(Nc1sc2c(c1C(=O)OC)CCN(C)C2)(C(F)(F)F)C(F)(F)F,34.3,66.4*,-4.9,-5.4,61.0*,6.5
CSc1ccc(Cl)c(C(=O)NCCCn2ccnc2)c1,nt,-3.3,nt,nt,nt,nt
CC1=NN(c2ccc(C(=O)O)c(N)c2)C(=O)C1,15.2,-5.8,-4.7,10.2,10.8,40.9
CCOC(=O)c1ccc(NCc2cccnc2)cc1,nt,4.8,nt,nt,nt,nt
NC(=O)NC(=O)COC(=O)c1ccc2c(c1)C(=O)N(Cc1ccccc1)C2=O,-1.0,1.9,-7.1,7.9,-3.7,21.7
CCN1CCS/C1=C/C=C/C1=[N+](CC)CCS1,139.6*,-2.8,3.3,3.0,120.5*,0.6
CCOc1cc(Cl)c(S(=O)(=O)NCCCn2ccnc2)cc1Cl,nt,2.3,nt,nt,nt,nt
COCCN(CCOC)c1cc(C)c(C#N)c2nc3ccccc3n12,52.9*,57.4*,-8.2,-1.8,62.6*,6.1
O=C(OCCN1C(=O)c2ccccc2C1=O)c1ccccc1,1.3,nt,-0.3,0.3,-3.9,22.7
O=S(=O)(c1ccc2c(c1)OCCO2)N1CCN(Cc2ccc3c(c2)OCO3)CC1,1.0,-2.3,1.5,-3.4,-2.1,0.7
C/C(C/C(C)=C1/SC(=S)NC1=O)=C1\SC(=S)NC1=O,37.1,nt,-17.9,13.3,19.6,74.5*
CCOC(=O)c1cc(=O)n2nc(-c3ccccc3F)nc2s1,8.1,-1.2,10.5,15.9*,8.9,10.0
COC(=O)Cc1cc(=O)n2[nH]c(C)nc2n1,-0.7,17.6*,-1.4,3.3,3.1,-10.3
COc1ccc(NC(=O)CN(C)C(=O)c2oc3ccccc3c2C)cc1,-3.2,-2.3,4.6,3.3,0.1,0.7
CCCn1c(=O)[nH]c(=O)c2c1nc(-c1ccc(OC)c(Br)c1)n2CCOC,-7.5,-3.4,2.1,0.6,2.3,16.7
Cc1ccccc1COC(=O)CCC1=NS(=O)(=O)c2ccccc2N1,nt,-2.0,nt,nt,nt,nt
Cc1ccc2nc(NCCO)nc(-c3ccccc3)c2c1,32.1,29.5*,1.4,-0.3,41.8,10.3
COc1cc(-c2nc3cnccn3c2Nc2c(C)cccc2C)ccc1O,12.2,52.5*,-18.5,-2.6,18.5,5.3
CC(=O)C(C)Oc1ccc2c3c(c(=O)oc2c1C)CCCC3 (configuration not stated),13.9,4.4,-11.4,-4.7,38.5,3.5
Nc1c(/C=C2\C=Nc3ccccc32)c(=O)nc2sc(CC(=O)N3CCOCC3)nn12,nt,20.3*,nt,nt,nt,nt
